According to publication PMC7720656 (Journal of medicinal chemistry, 2020):
“Also recorded” adds a separate entry of the source. Marks after values point to notes of the source that are not given here.

Key:
S. aureus ATCC29213 = experiment: MIC by microdilution, S. aureus ATCC29213; format: cell-based, Staphylococcus aureus; conditions: for increase in MIC with added bovine serum albumin: S. aureus ATCC29213; for antibacterial activity in words / antibacterial activity, active / inactive: by MIC with S. aureus ATCC29213
[1] = mice, 10 mg/kg iv; ref Bouley [25]; cited from earlier work
MRSA strain NRS70 = experiment: Time-kill assays; format: cell-based, Staphylococcus aureus; conditions: NRS70, 0.5 to 16 × MIC
Method in brief: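 Cultures of MRSA NRS70 were exposed to the test compound, with a no-antibiotic control tube. At 3, 6, 12 and 24 h, aliquots were plated on LB agar for colony counts, with a detection limit of >50 CFU/mL. A ≥3-log10 drop from the starting inoculum counted as bactericidal. Run in triplicate.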

[2] = plasma protein binding; ref [26]; cited from earlier work
Pharmacokinetics in mice = format: in vivo; conditions: for clearance relative to hepatic blood flow: mice
[3] = test system: S. haemolyticus ATCC 29970; experiment: MIC against Gram-positive organisms; format: cell-based; conditions: Staphylococcus haemolyticus, ATCC29970, read-out: MIC S. haemolyticus ATCC 29970
allosteric site of PBP2a = conditions: read-out: Kd for binding to the allosteric site of PBP2a; ref [23]; cited from earlier work

Row | Structure (SMILES) | antibacterial activity in words (S. aureus ATCC29213) | antibacterial activity, active / inactive (S. aureus ATCC29213) | further results
1 | N#Cc1ccc(/C=C/c2nc3ccccc3c(=O)n2-c2cccc(C(=O)O)c2)cc1 [compound 1, (E)-3-(3-Carboxyphenyl)-2-(4-cyanostyryl)quinazolin-4(3H)-one] | potent activity | – | increase in MIC with added bovine serum albumin (S. aureus ATCC29213): ≤ 4 fold; CL [1]: 6.9 mL/min/kg; time-kill behaviour of compound alone (MRSA strain NRS70): bacteriostatic
2 | O=C(O)c1cccc(-n2c(/C=C/C3CC3)nc3ccccc3c2=O)c1 [compound 48] | loss of activity | – | –
3 | C#Cc1ccc(/C=C/c2nc3ccccc3c(=O)n2-c2cccc(C(=O)O)c2)cc1 [compound 57] | – | active | PPB [2]: 99.6 ± 0.04^h %
4 | O=C(O)c1cccc(-n2c(/C=C/c3ccc(Cl)cc3)nc3ccccc3c2=O)c1 [compound 58] | – | active | increase in MIC with added bovine serum albumin (S. aureus ATCC29213): ≤ 4 fold
5 | O=C(O)c1cccc(-n2c(/C=C/c3ccc(I)cc3)nc3ccccc3c2=O)c1 [compound 59] | – | active | –
6 | N#Cc1ccc(/C=C/c2nc3ccccc3c(=O)n2-c2cc(C(=O)O)ccc2F)cc1 [compound 73, (E)-3-(5-Carboxy-2-fluorophenyl)-2-(4-cyanostyryl)-quinazolin-4(3H)-one] | – | active | clearance (Pharmacokinetics in mice; female, ICR, mouse, plasma, iv, 10 mg/kg): 7.7 mL/min/kg; clearance relative to hepatic blood flow (Pharmacokinetics in mice; 10 mg/kg iv): < 10%; MIC [3]: ≤ 4 µg/mL; increase in MIC with added bovine serum albumin (S. aureus ATCC29213): ≤ 4 fold; time-kill behaviour of compound alone (MRSA strain NRS70): bacteriostatic
7 | N#Cc1ccc(/C=C/c2nc3ccccc3c(=O)n2-c2cc(C(=O)O)ccc2Cl)cc1 [compound 74] | retained acceptable MIC values | active | –
8 | Cc1ccc(C(=O)O)cc1-n1c(/C=C/c2ccc(C#N)cc2)nc2ccccc2c1=O [compound 75] | retained acceptable MIC values | active | –
9 | N#Cc1ccc(/C=C/c2nc3ccccc3c(=O)n2-c2cc(C(=O)O)ccc2C(F)(F)F)cc1 [compound 76] | loss of antibacterial property | inactive | –
10 | N#Cc1ccc(/C=C/c2nc3ccccc3c(=O)n2-c2cc(O)cc(C(=O)O)c2)cc1 [compound 77] | – | inactive | –
11 | N#Cc1ccc(/C=C/c2nc3ccccc3c(=O)n2-c2cc(C(=O)O)ccc2O)cc1 [compound 78] | loss of antibacterial property | inactive | –
12 | COc1ccc(C(=O)O)cc1-n1c(/C=C/c2ccc(C#N)cc2)nc2ccccc2c1=O [compound 79] | loss of antibacterial property | – | –
13 | N#Cc1ccc(/C=C/c2nc3ccccc3c(=O)n2-c2cccc(C(=O)O)c2O)cc1 [compound 81] | loss of antibacterial property | – | –
14 | N#Cc1ccc(/C=C/c2nc3ccccc3c(=O)n2-c2cccc(C(=O)O)n2)cc1 [compound 83] | loss of antibacterial property; also recorded: loss of activity | – | –
15 | N#Cc1ccc(/C=C/c2nc3ccccc3c(=O)n2-c2cc(C(=O)O)ccn2)cc1 [compound 84] | loss of antibacterial property; also recorded: loss of activity | – | –
16 | N#Cc1ccc(/C=C/c2nc3ccccc3c(=O)n2-c2cccc(NC(=O)C(F)(F)F)c2)cc1 [compound 88] | – | active | –
17 | N#Cc1ccc(/C=C/c2nc3ccccc3c(=O)n2-c2cccc(NC(=O)NCc3cnc[nH]3)c2)cc1 [compound 92] | detrimental to the activity | – | –
18 | N#Cc1ccc(/C=C/c2nc3ccccc3c(=O)n2-c2cccc(NC(=O)NCCc3cnc[nH]3)c2)cc1 [compound 93] | detrimental to the activity | – | –
19 | N#Cc1ccc(/C=C/c2nc3ccccc3c(=O)n2-c2cccc(S(N)(=O)=O)c2)cc1 [compound 94] | – | active | clearance relative to hepatic blood flow (Pharmacokinetics in mice; 5 mg/kg iv): > 10%; increase in MIC with added bovine serum albumin (S. aureus ATCC29213): ≤ 4 fold
20 | CC(=O)NS(=O)(=O)c1cccc(-n2c(/C=C/c3ccc(C#N)cc3)nc3ccccc3c2=O)c1 [compound 95] | – | active | –
21 | N#Cc1ccc(/C=C/c2nc3ccccc3c(=O)n2-c2cccc(CNC(=O)C(F)(F)F)c2)cc1 [compound 99] | – | active | –
22 | N#Cc1ccc(/C=C/c2nc3ccccc3c(=O)n2-c2cccc(N)c2)cc1 [compound 111] | potent activity | – | –
23 | C#Cc1ccc(/C=C/c2nc3ccccc3c(=O)n2-c2cccc(S(N)(=O)=O)c2)cc1 [compound 113] | – | – | clearance relative to hepatic blood flow (Pharmacokinetics in mice; 5 mg/kg iv): > 10%
24 | O=C(O)c1cccc(-n2c(CCc3ccc(F)cc3)nc3ccccc3c2=O)c1 [compound 115] | – | – | increase in MIC with added bovine serum albumin (S. aureus ATCC29213): ≤ 4 fold
25 | N#Cc1ccc(CSc2nc3ccccc3c(=O)n2-c2cccc(C(=O)O)c2)cc1 [compound 125] | – | – | increase in MIC with added bovine serum albumin (S. aureus ATCC29213): ≤ 4 fold
26 | CCN1CCN(C(=O)N[C@@H](C(=O)N[C@@H]2C(=O)N3[C@@H]2SC(C)(C)[C@@H]3C(=O)O)c2ccccc2)C(=O)C1=O [piperacillin] | – | – | Kd (allosteric site of PBP2a): 400 µM
